The nature of data set [1]: Clearance in CD1 mouse at 2 mg/kg, iv and 10 mg/kg, po. Format: ADME, organism-based. Conditions: in vivo. In outline: (§1)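 Male CD1 mice. IV dosing at 2 mg/kg, formulated either in 20% captisol/80% water or in 10% dimethylacetamide/23% water/67% PEG 400. Oral dosing at 10 mg/kg, formulated either in 10% Pluronic F108/90% OraPlus or in 0.1% Tween-80/0.5% CMC in water. Reported: CL, Vss, t1/2 and oral F.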

Data set [2] relates to Plasma. Put plainly: Free plasma concentration in po dosed mouse after 4 hrs. It is filed as ADME, organism-based. The note with it: in vivo.
Data set [3] in a line: Terminal half life in Sprague-Dawley rat at 2 mg/kg, iv and 10 mg/kg, po. Format: ADME, organism-based. Conditions: in vivo, read-out: beta t1/2 (converted). A digest of the protocol: (§2)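 Male Sprague-Dawley rats. IV dosing at 2 mg/kg in DMSO. Oral dosing at 10 mg/kg in 0.1% Tween-80/0.5% CMC/99.4% water. Reported: CL, Vss, t1/2 (terminal t1/2 where marked), MRT and oral F.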

Data set [4] is described as follows: Volume of distribution at steady state in Sprague-Dawley rat at 2 mg/kg, iv and 10 mg/kg, po. It is filed as ADME, organism-based. Conditions: in vivo, read-out: Vdss. A digest of the protocol:
as §2

Data set [5] in a line: Half life in CD1 mouse at 2 mg/kg, iv and 10 mg/kg, po. It is filed as ADME, organism-based. The note with it: in vivo. In outline:
as §1

A short description of data set [6]: Oral bioavailability in Sprague-Dawley rat at 10 mg/kg. It is filed as ADME, organism-based. The note with it: in vivo. A digest of the protocol: as §2
Data set [7] in a line: Oral bioavailability in CD1 mouse at 10 mg/kg. It is filed as ADME, organism-based. Conditions: in vivo. A digest of the protocol:
as §1

Data set [8] in a line: in vivo. The note with it: mouse, adipose tissue fat / plasma, po, 50 mg/kg.
Data set [9] can be described thus: Volume of distribution at steady state in CD1 mouse at 2 mg/kg, iv and 10 mg/kg, po. Format: ADME, organism-based. Conditions: in vivo, read-out: Vdss. A digest of the protocol:
as §1

Data set [10] is described as follows: Plasma protein binding in po dosed mouse after 4 hrs. It is filed as ADME, organism-based. The note with it: read-out: PPB (converted).
Data set [11] in a line: Clearance in Sprague-Dawley rat at 2 mg/kg, iv and 10 mg/kg, po. Format: ADME, organism-based. Conditions: in vivo. A digest of the protocol: as §2
A short description of data set [12]: Plasma concentration in mouse at 10 mg/kg, po after 4 hrs. It is filed as ADME, organism-based. Also noted: dose 10 mg/kg, route oral.
The nature of data set [13]: Drug uptake in mouse adipose tissue fat at 30 mg/kg, po after 2 hrs. It is filed as ADME, organism-based. Set-up: dose 30 mg/kg, route oral. The note with it: read-out: Drug uptake.
The nature of data set [14]: Drug uptake in mouse adipose tissue fat at 10 mg/kg, po after 8 hrs. Format: ADME, organism-based. Set-up: dose 10 mg/kg, route oral. The note with it: read-out: Drug uptake.
A short description of data set [15]: Plasma concentration in mouse at 10 mg/kg, po after 8 hrs. It is filed as ADME, organism-based. Set-up: dose 10 mg/kg, route oral.
A short description of data set [16]: Plasma concentration in mouse at 30 mg/kg, po after 6 hrs. Format: ADME, organism-based. Set-up: dose 30 mg/kg, route oral.
The subject of data set [17] is Mus musculus. Put plainly: Ex vivo inhibition of 11beta-HSD1 in mouse adipose tissue at 30 mg/kg, po after 2 hrs. It is filed as functional. In outline: (§3)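 Mice dosed orally at 10 or 30 mg/kg. Adipose 11β-HSD1 activity measured ex vivo as percent inhibition.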
Data set [18] can be described thus: Plasma concentration in mouse at 30 mg/kg, po after 2 hrs. Set-up: dose 30 mg/kg, route oral. Format: ADME, organism-based.
A short description of data set [19]: Drug uptake in mouse adipose tissue fat at 30 mg/kg, po after 8 hrs. Set-up: dose 30 mg/kg, route oral. It is filed as ADME, organism-based. Conditions: read-out: Drug uptake.
The subject of data set [20] is Mus musculus. Put plainly: Ex vivo inhibition of 11beta-HSD1 in mouse adipose tissue at 10 mg/kg, po after 4 hrs. It is filed as functional. A digest of the protocol: as §3
The target of data set [21] is 11-beta-hydroxysteroid dehydrogenase 1 (Mus musculus, UniProt P50172). The data set is described as follows: Inhibition of mouse 11beta-HSD1 expressed in Escherichia coli using [3H]cortisone as substrate by scintillation proximity assay.
Sequence of 11-beta-hydroxysteroid dehydrogenase 1 (P50172 whole entry): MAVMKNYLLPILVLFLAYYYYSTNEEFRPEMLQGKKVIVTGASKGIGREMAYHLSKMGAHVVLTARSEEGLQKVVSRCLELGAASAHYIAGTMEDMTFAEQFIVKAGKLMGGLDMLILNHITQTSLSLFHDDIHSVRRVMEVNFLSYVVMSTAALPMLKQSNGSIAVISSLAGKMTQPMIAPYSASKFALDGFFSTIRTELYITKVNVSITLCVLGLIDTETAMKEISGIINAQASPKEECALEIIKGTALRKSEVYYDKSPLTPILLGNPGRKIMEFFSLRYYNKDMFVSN
A short description of data set [22]: Plasma concentration in mouse at 30 mg/kg, po after 4 hrs. Format: ADME, organism-based. Also noted: dose 30 mg/kg, route oral.
The test system of data set [23] is Mus musculus. The data set is described as follows: Ex vivo inhibition of 11beta-HSD1 in mouse adipose tissue at 30 mg/kg, po after 8 hrs. Format: functional. In outline:
as §3

For data set [24], the system named is Plasma. The data set is described as follows: Free plasma concentration in mouse at 30 mg/kg, po after 4 hrs. Format: ADME, organism-based. Set-up: dose 30 mg/kg, route oral. The note with it: in vivo. A digest of the protocol:
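Mice dosed orally at 30 mg/kg and sampled at 4 h. Free plasma concentration calculated from total plasma level using mouse plasma protein binding.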

A short description of data set [25]: Plasma concentration in mouse at 10 mg/kg, po after 2 hrs. It is filed as ADME, organism-based. Also noted: dose 10 mg/kg, route oral.
A short description of data set [26]: Drug uptake in mouse adipose tissue fat at 10 mg/kg, po after 6 hrs. It is filed as ADME, organism-based. Also noted: dose 10 mg/kg, route oral. The note with it: read-out: Drug uptake.
Data set [27] can be described thus: Plasma concentration in mouse at 30 mg/kg, po after 8 hrs. Format: ADME, organism-based. Set-up: dose 30 mg/kg, route oral.
A short description of data set [28]: Drug uptake in mouse adipose tissue fat at 30 mg/kg, po after 6 hrs. Set-up: dose 30 mg/kg, route oral. Conditions: read-out: Drug uptake. It is filed as ADME, organism-based.
Data set [29] deals with Mus musculus. Put plainly: Ex vivo inhibition of 11beta-HSD1 in mouse adipose tissue at 30 mg/kg, po after 4 hrs. It is filed as functional. A digest of the protocol:
as §3

Data set [30] concerns Mus musculus. Put plainly: Ex vivo inhibition of 11beta-HSD1 in mouse adipose tissue at 30 mg/kg, po after 6 hrs. Format: functional. In outline: as §3
The nature of data set [31]: Drug uptake in mouse adipose tissue fat at 10 mg/kg, po after 4 hrs. The note with it: read-out: Drug uptake. Format: ADME, organism-based. Also noted: dose 10 mg/kg, route oral.
The nature of data set [32]: Drug uptake in mouse adipose tissue fat at 10 mg/kg, po after 2 hrs. Format: ADME, organism-based. Set-up: dose 10 mg/kg, route oral. Conditions: read-out: Drug uptake.
Data set [33] can be described thus: Plasma protein binding in mouse at 30 mg/kg, po after 4 hrs. Conditions: read-out: PPB (converted). Set-up: dose 30 mg/kg, route oral. Format: ADME, organism-based.
Data set [34] is described as follows: Drug uptake in mouse adipose tissue fat at 30 mg/kg, po after 4 hrs. Format: ADME, organism-based. Also noted: dose 30 mg/kg, route oral. The note with it: read-out: Drug uptake.
A short description of data set [35]: Plasma concentration in mouse at 10 mg/kg, po after 6 hrs. It is filed as ADME, organism-based. Set-up: dose 10 mg/kg, route oral.
Data set [36] deals with Mus musculus. The data set is described as follows: Ex vivo inhibition of 11beta-HSD1 in mouse adipose tissue at 10 mg/kg, po after 2 hrs. It is filed as functional. In outline:
as §3

Data set [37] can be described thus: Half life in Sprague-Dawley rat at 2 mg/kg, iv and 10 mg/kg, po. It is filed as ADME, organism-based. Conditions: in vivo. A digest of the protocol: as §2

With `CC(C)[C@]1(C)SC(N[C@H]2C[C@@H]3CC[C@H]2C3)=NC1=O`, the clearance in [1] is 55.2 mL/min/kg; in data set [11], 19.3 mL/min/kg. In addition, the “Cp(f)” value in [2] stood at 240 nM. The half-life in data set [3] is 12.2 h; in data set [5], 3.32 h. The Vd in data set [4] was 1.53 L/kg; in data set [9], 0.9 L/kg. Moreover, the bioavailability in data set [6] came out at 34%; in data set [7], 31%. For the same molecule, the Kp in data set [8] worked out at 1.34. The fraction unbound at 4 h in data set [10] was 0.099.

On to `CC(C)[C@]1(C)SC(N[C@H]2C[C@H]3C[C@@H]2C[C@@H]3O)=NC1=O`, for which the clearance is 24.7 mL/min/kg in data set [1] and 7.33 mL/min/kg in data set [11]. The concentration at 4 h in [12] was determined as 1050 nM; in [22] it was 3590 nM; in [31], 820 nM; in data set [34] it was 980 nM. Besides, the concentration at 2 h in [13] turned out to be 4670 nM; in data set [18] it was 19500 nM; in [25], 4500 nM; in data set [32], 980 nM. In addition, the concentration at 8 h in data set [14] was found to be 130 nM; in [15], 190 nM; in data set [19] it was 580 nM; in [27], 390 nM. For the same molecule, the concentration at 6 h in data set [16] was determined as 1710 nM; in data set [26], 220 nM; in data set [28] it was 2020 nM; in data set [35], 380 nM. Also, the Vd was 0.97 L/kg in [4] and 1.43 L/kg in data set [9]. Further, the inhibition in vivo at 30 mg/kg is 51% in data set [17], 36% in data set [23], 46% in data set [29] and 36% in data set [30]. The half-life in data set [5] is 5.72 h; in data set [37] it was 2.17 h. Further, the bioavailability is 58% in [6] and greater than 100% in data set [7]. Also, the inhibition in vivo at 10 mg/kg in [20] was determined as 31%; in data set [36] it was 38%. In data set [21], this molecule yielded an inhibitory constant (Ki) of 152 nM. The “Cp(f)” value in data set [24] came out at 2100 nM. In addition, the fraction unbound at 4 h in data set [33] was 0.591.

With `CC(C)[C@]1(C)SC(N[C@H]2C[C@H]3C[C@@H]2C[C@H]3O)=NC1=O`, in [4], the Vd was 1.43 L/kg. Further, the Ki in [21] was 181 nM. This molecule gave a clearance in data set [11] of 12.3 mL/min/kg. Moreover, the half-life in data set [37] was 2.41 h.

For the molecule `CC(C)[C@]1(C)SC(N[C@H]2C[C@H]3C[C@@H]2CC3=O)=NC1=O`, the Ki in data set [21] amounted to 230 nM.

Take `CC(C)(O)[C@]1(C)SC(N[C@H]2C[C@@H]3CC[C@H]2C3)=NC1=O`: in data set [4], the Vd turned out to be 0.53 L/kg. In [6], this molecule showed a bioavailability of 53%. Besides, the clearance in data set [11] is 32 mL/min/kg. Further, the half-life in data set [37] was 0.24 h.

The values above are taken from ChEMBL document CHEMBL2021802, “Synthesis and Evaluation of the Metabolites of AMG 221, a Clinical Candidate for the Treatment of Type 2 Diabetes” (ACS Med Chem Lett, 2011).
